Results on 18 compounds are retold here after PubChem BioAssay.

Values without a mark were called inactive. Results filed as inconclusive are left out. Active and inactive are the calls of the source.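 How the source made its calls, unless noted: active means inhibition over a set limit, the all-compound mean plus 3 SD, in both replicate runs; inconclusive means over that limit in just one replicate run; inactive means at or under that limit in both runs.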

Test [1] in a line: OD615 S. cerevisiae growth inhibition, permissive medium, pilot counter-assay, permissive growth control for S. cerevisiae lifespan shortening project (AID 705;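 active means growth inhibition above 25% in both replicates, a cutoff set 3 SD above the mean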). The settings on record: OD615, 24 h, at 10 µM, hits give high values. The method, boiled down:
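assay system = Saccharomyces cerevisiae strain carrying genetically modified DeaD replicative-lifespan system | technique = absorbance (optical density) at 615 nm | buffer or medium = permissive raffinose/galactose medium | timing = cells pre-grown 4 h, then 24 h compound exposure, 30 °C humidified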

Test [2] in a line: Restrictive medium S. cerevisiae growth inhibition, OD615, pilot screen of yeast lifespan reduction project, restrictive growth control (AID 706;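 active means growth inhibition above a set limit, 3 SD over mean compound inhibition, in both replicates, cut at about 43% in these data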;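 further: modified DeaD lifespan yeast strain shifted to restrictive glucose medium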). The following applies: OD615, 48 h, at 10 µM, hits give high values. The method, boiled down:
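System: modified S. cerevisiae. Buffer or medium: CSMM-D glucose medium. Incubation: 4 h pre-growth plus 48 h compound exposure, 30 °C. Detection: absorbance (optical density) measured at 615 nm.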

A short description of test [3]: viability gain of MRP-1-high H69AR cells under doxorubicin, pilot screen, MRP-1 activator project, CellTiter-Glo, duplicate (AID 807;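 active means viability increase at or above a cutoff of the median across tested compounds plus 3 SD, cut at about 8.5% in these data, passing the limit was not always enough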;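 further: compound pretreatment 18-22 h then 72 h combined with doxorubicin; 0% = doxorubicin alone and 100% = vehicle without doxorubicin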). The following applies: H69AR viability with doxorubicin, CellTiter-Glo luminescence; at 10 µM; hits give high values.
Test [4] is described as follows: growth suppression of beta-catenin knockout HCT116, pilot screen, human colon tumor cells (AID 823;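 active means cell viability at or below a set limit in both duplicate runs, the limit being the all-compound median minus 4 SD, cut at about 23% in these data, passing the limit was not always enough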;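 further: 0% = wells killed by 20 µM Hyamine and 100% = untreated DMSO cell wells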). The following applies: CellTiter-Glo, 60 h, at 10 µM, hits give low values.
Test [5] can be described thus: growth suppression of PTEN-deleted HCT116, pilot screen, cell-based, HCT116 clonal line, CellTiter-Glo (AID 824;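 active means viability at or below 27.92% in each of two runs, the all-compound median minus 4 SD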;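 further: 0% = 20 µM Hyamine control and 100% = vehicle cell control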). The settings on record: 60 h, at 10 µM, hits give low values.
The nature of test [6]: inhibitors of the yeast RAM network, pilot screen, dse1pr::URA3 reporter, 5-FOA selection (AID 869).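 Further: 0% = DMSO wells with no growth and 100% = 10 µM 1-NA-PP1 with full growth; RAM network block rescues cells from 5-FOA so hits raise OD615 growth.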 The settings on record: S. cerevisiae dse1pr::URA3 5-FOA growth, OD615, 2 d; at 10 µM; hits give high values; strain carries analog-sensitive mutant Cbk1 kinase.
Test [7] is described as follows: RAM signaling pathway blockade in yeast – S. cerevisiae, Pdr1DBD-CYC8 efflux-inhibited sensitized strain, primary screen (AID 1298;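 active means RAM network inhibition above 8.4% in each of two replicates, 3 SD over the compound average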;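 further: 0% = DMSO untreated cells without growth and 100% = 10 µM 1-NA-PP1 full growth; higher means more yeast growth rescued from 5-FOA killing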). The settings on record: S. cerevisiae cbk1-as DSE1-URA3 strain, 5-FOA growth OD615, 2 d; at 50 µM; hits give high values.

Regarding `COc1ccccc1CNC(=O)c1cnc2ccccn2c1=O`, the growth inhibition in test [1] was -6.47%; in test [2] it was 8.2%. The viability increase in test [3] was -0.15%. Moreover, the viability in test [4] is 97.8%; in test [5], 90.5%. The inhibition in test [6] was 0.36%. Also, the RAM network inhibition in test [7] is 2.45%.
On to `CCNc1nnc(-c2ccccc2OC)s1`, for which the growth inhibition in test [1] was -2.37%; in test [2] it was 3.71%. Further, the viability increase in test [3] was -0.41%. Also, the viability was 96% in test [4] and 103% in test [5]. In addition, the inhibition in test [6] was -0.485%. The RAM network inhibition in test [7] was 5.21%.
On to `CCN=C(Nc1ccc2c(c1)OCO2)SC1CC(=O)N(c2ccccc2F)C1=O` (stereo unspecified), for which the growth inhibition in test [1] is -4.17%; in test [2], -8.21%. The viability increase in test [3] was -1.9%. The viability in test [4] is 97%; in test [5] it was 95.9%. For the same compound, in test [6], the inhibition was 3.15%. For the same compound, the RAM network inhibition in test [7] is 10.8%.
As to `CC(C)N(Cc1nc2ccccc2[nH]1)C(C)C`, the values for the growth inhibition in test [1] and in test [2] were 2.5% and 4.54%, respectively. In addition, the viability increase in test [3] is -0.49%. Also, the viability in test [4] is 94.1%; in test [5], 91.9%. For the same compound, the inhibition in test [6] is 1.25%. Further, the RAM network inhibition in test [7] is 0.22%.
Consider `CN1CCN(c2cc3c(c4c2[nH]c2ccccc24)C(=O)CC(C)(C)C3)CC1`, for which the growth inhibition in test [1] is -15.3%; in test [2] it was 4.61%. For the same compound, the viability increase in test [3] was -8.46%. The viability in test [4] was 1.73% (active); in test [5] it was 1.58% (active). The inhibition in test [6] was 0.76%. Besides, in test [7], the RAM network inhibition is 0.78%.
For `COC(=O)c1ccc(-c2nc(-c3ccc(Br)o3)no2)cc1`, the results for the growth inhibition in test [1] and in test [2] were -14% and -20.4%, respectively. Moreover, the viability increase in test [3] is 3.93%. In addition, the viability in test [4] was 103%; in test [5], 87.4%. Further, in test [6], the inhibition was 2.63%. Also, the RAM network inhibition in test [7] was 1.84%.
For `COCCNC(=O)Cn1ncc2ccsc2c1=O`, the values for the growth inhibition in test [1] and in test [2] were -1.34% and 5.16%, respectively. For the same compound, the viability increase in test [3] was 0.35%. Further, the viability in test [4] was 107%; in test [5], 100%. The inhibition in test [6] was 2.33%. Besides, the RAM network inhibition in test [7] was 4.98%.
For `Cc1cc2nc(SCCN3CCCC3)[nH]c2cc1C`, the growth inhibition in test [1] was 7.63%; in test [2], -8.07%. Further, in test [3], the viability increase is -4.4%. The viability in test [4] was 83.1%; in test [5], 89.1%. Besides, the inhibition in test [6] was 3.22%. The RAM network inhibition in test [7] was -0.81%.
Take `O=C(CSc1nnnn1-c1ccccc1)CSc1nnnn1-c1ccccc1`: the growth inhibition in test [1] is -7.66%; in test [2] it was 1.63%. In test [3], the viability increase is -5.63%. Also, the viability in test [4] is 92.6%; in test [5], 90.1%. Further, the inhibition in test [6] is 2.98%. In addition, the RAM network inhibition in test [7] is 7.19%.
Turning to `CN(C)c1nc(N)nc(-c2cccnc2)n1`, the growth inhibition in test [1] was -0.465%; in test [2], 3.66%. For the same compound, in test [3], the viability increase is 0.55%. The viability is 102% in test [4] and 103% in test [5]. Also, the inhibition in test [6] was 1.14%. Further, the RAM network inhibition in test [7] was 5.69%.
In the case of `CCN(CC)CCNC(=O)c1cc2c(-c3ccc(Cl)cc3)nn(C)c2s1`, the values for the growth inhibition in test [1] and in test [2] were -4.4% and 2.85%, respectively. Besides, in test [3], the viability increase is -8.35%. Besides, the viability in test [4] is 2.18% (active); in test [5], 1.95% (active). Moreover, in test [6], the inhibition was 0.905%. The RAM network inhibition in test [7] was 4.19%.
As for `Cc1ccc(C2CC(=O)NC(SCc3ccccc3)=C2C#N)o1` (stereo unspecified), the growth inhibition in test [1] is -12.6%; in test [2] it was -9.71%. Moreover, the viability increase in test [3] was -3.75%. Besides, the viability is 85.7% in test [4] and 104% in test [5]. Further, in test [6], the inhibition was -0.825%. The RAM network inhibition in test [7] was 0.58%.
Take `O=NC1=C(c2c(O)[nH]c3ccccc23)CCCC1`: the growth inhibition is -3.26% in test [1] and -12% in test [2]. The viability increase in test [3] is -5.46%. In addition, the viability was 91% in test [4] and 93.9% in test [5]. In addition, in test [6], the inhibition is 1.6%. The RAM network inhibition in test [7] is 4.71%.
For the compound `CCc1ccc(C2CC(c3ccc(C)cc3)n3nc(N)nc3N2)cc1` (stereo unspecified), the values for the growth inhibition in test [1] and in test [2] were 5.21% and 24.1%, respectively. Besides, in test [3], the viability increase is 0.11%. Besides, the viability in test [4] was 101%; in test [5] it was 107%. Also, the inhibition in test [6] is 1.35%. Moreover, the RAM network inhibition in test [7] was 8.9%.
Turning to `CC(=O)Nc1ccc(S(=O)(=O)N2CCN(CCC#N)CC2)cc1`, the growth inhibition was -4.55% in test [1] and 6.44% in test [2]. Also, the viability increase in test [3] was 0.85%. The viability in test [4] is 111%; in test [5], 97.1%. Moreover, in test [6], the inhibition is 1.86%. Further, in test [7], the RAM network inhibition was 0.19%.
Take `O=C(Nc1nnc(C2CC2)s1)c1cc(-c2ccccc2)nn1-c1ccccc1`: the growth inhibition was 2.87% in test [1] and 30.2% in test [2]. Further, the viability increase in test [3] was -0.61%. Further, the viability is 76.6% in test [4] and 71.9% in test [5]. Besides, in test [6], the inhibition is 2.71%. The RAM network inhibition in test [7] was 3.62%.
With `Cc1cc(C)cc(OCCCCCNCCO)c1`, the growth inhibition is -8.19% in test [1] and -14.7% in test [2]. Moreover, the viability increase in test [3] was -3.03%. The viability in test [4] was 87.6%; in test [5], 86.5%. For the same compound, the inhibition in test [6] was 2.79%. In addition, the RAM network inhibition in test [7] was 2.47%.
Turning to `Cc1ccc2c(c1)C(c1ccccc1)N(C(=O)c1ccc(Br)o1)CC(=O)N2` (stereo unspecified), the figures for the growth inhibition in test [1] and in test [2] were -8.12% and -8.66%, respectively. Moreover, in test [3], the viability increase is -3.95%. The figures for the viability in test [4] and in test [5] were 76.4% and 77.9%, respectively. Besides, the inhibition in test [6] is -0.275%. Further, the RAM network inhibition in test [7] was 2.72%.
